Reference: ChEMBL document CHEMBL1122708, “Preparation and antibacterial activities of new 1,2,3-diazaborine derivatives and analogues” (1984)
Values after ≈ are worked out from the molar mass of the structure shown.

Experiments:
[1] = tested on: Neisseria gonorrhoeae; experiment: Minimum inhibitory concentration of compound against Neisseria gonorrhoeae AS 7720; assay type: functional
Outline: (§1)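 Agar dilution on Kellogg agar, 10⁶ colony forming units, incubated 20 h at 36 °C in 5% CO₂; MIC is the lowest concentration giving no visible growth.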

[2] = tested on: Escherichia coli; experiment: Minimum inhibitory concentration of compound against Escherichia coli delta 120; assay type: functional
[3] = tested on: Klebsiella aerogenes; experiment: Minimum inhibitory concentration of compound against Enterobacter aerogenes delta 220; assay type: functional
[4] = tested on: Proteus mirabilis; experiment: Minimum inhibitory concentration against Proteus mirabilis delta 89; assay type: functional
[5] = tested on: Neisseria gonorrhoeae; experiment: Minimum inhibitory concentration of compound against Neisseria gonorrhoeae W2; assay type: functional; outline: as §1
[6] = tested on: Escherichia coli; experiment: Antibacterial activity againist Escherichia coli 120 infected NMRI mice after peroral administration; assay type: functional; settings: po
Outline: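 ED50 in NMRI mice infected intraperitoneally with E. coli 120; compound given orally immediately and 5 h after infection.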

[7] = tested on: Salmonella typhimurium; experiment: Minimum inhibitory concentration of compound against Salmonella Typhimurium delta 119; assay type: functional, Salmonella enterica subsp. enterica serovar Typhimurium; settings: Salmonella enterica
[8] = tested on: Klebsiella pneumoniae; experiment: Minimum inhibitory concentration of compound against Klebsiella pneumoniae delta 217; assay type: functional

Row | Compound | MIC [1] | MIC [2] | MIC [3] | MIC [4] | MIC [5] | MIC [7] | MIC [8] | ED50 [6]
1 | Nc1ccc(S(=O)(=O)N2N=Cc3cc(Br)ccc3B2O)cc1 | 1 µg/mL (≈ 2.63 µM) | 10 µg/mL (≈ 26.3 µM) | 25 µg/mL (≈ 65.8 µM) | 0.78 µg/mL (≈ 2.05 µM) | 2 µg/mL (≈ 5.26 µM) | 3.12 µg/mL (≈ 8.21 µM) | 1.56 µg/mL (≈ 4.1 µM) | 16 mg/kg
2 | Cc1ccc2c(c1)C=NN(S(=O)(=O)c1ccc(N)cc1Cl)B2O | 1 µg/mL (≈ 2.86 µM) | 10 µg/mL (≈ 28.6 µM) | 10 µg/mL (≈ 28.6 µM) | 0.39 µg/mL (≈ 1.12 µM) | 1 µg/mL (≈ 2.86 µM) | 3.12 µg/mL (≈ 8.92 µM) | 0.78 µg/mL (≈ 2.23 µM) | 14 mg/kg
3 | CC(=O)Nc1ccc(S(=O)(=O)N2N=Cc3cc(Br)ccc3B2O)c(Cl)c1 | 1 µg/mL (≈ 2.19 µM) | 50 µg/mL (≈ 110 µM) | 50 µg/mL (≈ 110 µM) | 1.56 µg/mL (≈ 3.42 µM) | 2 µg/mL (≈ 4.38 µM) | 12.5 µg/mL (≈ 27.4 µM) | 3.12 µg/mL (≈ 6.83 µM) | 83 mg/kg
4 | Cc1ccc(S(=O)(=O)N2N=Cc3ccc(Cl)cc3B2O)cc1 | 1 µg/mL (≈ 2.99 µM) | > 50 µg/mL | > 50 µg/mL | 25 µg/mL (≈ 74.7 µM) | > 8 µg/mL | 12.5 µg/mL (≈ 37.4 µM) | 12.5 µg/mL (≈ 37.4 µM) | ~50 mg/kg
5 | Cc1ccc(S(=O)(=O)N2N=Cc3sc(Br)cc3B2O)c(Cl)c1 | 0.25 µg/mL (≈ 0.596 µM) | 50 µg/mL (≈ 119 µM) | 50 µg/mL (≈ 119 µM) | 3.12 µg/mL (≈ 7.44 µM) | 1 µg/mL (≈ 2.38 µM) | 12.5 µg/mL (≈ 29.8 µM) | 6.25 µg/mL (≈ 14.9 µM) | 39 mg/kg
6 | Cc1ccccc1S(=O)(=O)N1N=Cc2sc(Br)cc2B1O | 0.5 µg/mL (≈ 1.3 µM) | 25 µg/mL (≈ 64.9 µM) | 50 µg/mL (≈ 130 µM) | 1.56 µg/mL (≈ 4.05 µM) | 0.5 µg/mL (≈ 1.3 µM) | 6.25 µg/mL (≈ 16.2 µM) | 3.12 µg/mL (≈ 8.1 µM) | 57 mg/kg
7 | Cc1ccc(S(=O)(=O)N2N=Cc3cc4c(cc3B2O)C=NN(S(=O)(=O)c2ccc(C)cc2)B4O)cc1 | > 8 µg/mL | > 50 µg/mL | > 50 µg/mL | 50 µg/mL (≈ 95.8 µM) | > 8 µg/mL | > 50 µg/mL | > 50 µg/mL | > 300 mg/kg
8 | Cc1ccc(S(=O)(=O)N2N=Cc3cc(Cl)ccc3B2O)cc1 | 1 µg/mL (≈ 2.99 µM) | 25 µg/mL (≈ 74.7 µM) | > 50 µg/mL | 3.12 µg/mL (≈ 9.32 µM) | 2 µg/mL (≈ 5.98 µM) | 3.12 µg/mL (≈ 9.32 µM) | 6.25 µg/mL (≈ 18.7 µM) | ~20 mg/kg

Further lines, with some results ahead:

Row | MIC [1] | MIC [2] | MIC [3] | MIC [4] | MIC [5] | MIC [7] | MIC [8] | Compound | ED50 [6]
9 | > 8 µg/mL | > 50 µg/mL | > 50 µg/mL | > 50 µg/mL | > 8 µg/mL | > 50 µg/mL | 25 µg/mL (≈ 98 µM) | CCCS(=O)(=O)N1N=Cc2c(ccn2C)B1O | > 300 mg/kg
10 | 0.5 µg/mL (≈ 1.41 µM) | 3.12 µg/mL (≈ 8.8 µM) | 12.5 µg/mL (≈ 35.2 µM) | 0.39 µg/mL (≈ 1.1 µM) | 1 µg/mL (≈ 2.82 µM) | 0.78 µg/mL (≈ 2.2 µM) | 0.31 µg/mL (≈ 0.874 µM) | CCc1cc2c(s1)C=NN(S(=O)(=O)c1ccccc1Cl)B2O | 49 mg/kg
11 | > 8 µg/mL | > 50 µg/mL | > 50 µg/mL | > 50 µg/mL | > 8 µg/mL | > 50 µg/mL | > 50 µg/mL | O=S(=O)(c1ccccc1Cl)N1N=Cc2cc(Br)sc2B1O | > 300 mg/kg
12 | 0.5 µg/mL (≈ 1.41 µM) | 50 µg/mL (≈ 141 µM) | 50 µg/mL (≈ 141 µM) | 1.56 µg/mL (≈ 4.4 µM) | 1 µg/mL (≈ 2.82 µM) | 12.5 µg/mL (≈ 35.2 µM) | 1.56 µg/mL (≈ 4.4 µM) | Cc1ccc(S(=O)(=O)N2N=Cc3sc(C)cc3B2O)c(Cl)c1 | 32 mg/kg
13 | > 8 µg/mL | > 50 µg/mL | > 50 µg/mL | 25 µg/mL (≈ 64.9 µM) | > 8 µg/mL | > 50 µg/mL | > 50 µg/mL | Cc1ccc(S(=O)(=O)N2N=Cc3cc(Br)sc3B2O)cc1 | > 300 mg/kg
14 | 1 µg/mL (≈ 2.42 µM) | > 50 µg/mL | > 50 µg/mL | 2.5 µg/mL (≈ 6.05 µM) | 2 µg/mL (≈ 4.84 µM) | > 50 µg/mL | 25 µg/mL (≈ 60.5 µM) | Cc1cc(C)c(S(=O)(=O)N2N=Cc3sc(Br)cc3B2O)c(C)c1 | > 600 mg/kg
15 | 0.5 µg/mL (≈ 1.75 µM) | 2.5 µg/mL (≈ 8.74 µM) | 5 µg/mL (≈ 17.5 µM) | 1.25 µg/mL (≈ 4.37 µM) | 0.5 µg/mL (≈ 1.75 µM) | 0.31 µg/mL (≈ 1.08 µM) | 0.31 µg/mL (≈ 1.08 µM) | CCCS(=O)(=O)N1N=Cc2cc(CC)sc2B1O | 4 mg/kg
16 | 2 µg/mL (≈ 5.7 µM) | 12.5 µg/mL (≈ 35.6 µM) | 12.5 µg/mL (≈ 35.6 µM) | 6.25 µg/mL (≈ 17.8 µM) | 2 µg/mL (≈ 5.7 µM) | 1.56 µg/mL (≈ 4.44 µM) | 1.56 µg/mL (≈ 4.44 µM) | CC(C)CS(=O)(=O)N1N=Cc2sc(Br)cc2B1O | 73 mg/kg
